Laboratory results taken from PubChem BioAssay AID1537 (The Scripps Research Institute Molecular Screening Center, 2009).
The list shows a part of the results. Values without a mark were called inactive. Active and inactive are the calls of the source.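 How the source made its calls: active means inhibition above the hit cutoff derived for the primary screen (cut at about 15% in these data); inactive means the rest.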

Target: Serine hydrolase RBBP9 (Homo sapiens) (UniProt O75884)
Assay: human RBBP9 inhibitors, retest, confirmation, biochemical, fluorescence polarization, FP-Rh probe, triplicate (AID 1537);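 further: 0% = RBBP9 with DMSO and 100% = wells lacking RBBP9 protein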
Details: recombinant RBBP9, FP-Rh probe fluorescence polarization; at 7.94 µM; active compounds read high
Outline: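 Test system – RBBP9 serine hydrolase enzyme, human · Amount – RBBP9 at 2.5 µM in dispensed enzyme solution · Buffer or medium – Tris/NaCl/Pluronic buffer, pH 8.0 · Reagent – FP-Rh probe · Dosing – single compound dose, 7.94 µM final · Timing – 30 min preincubation at 25 °C, 45 min probe labelling · Technique – fluorescence polarization, 525/598 nm · Replicates – triplicate wells per compound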

Serine hydrolase RBBP9 (Homo sapiens), sequence (O75884 whole entry, looked up): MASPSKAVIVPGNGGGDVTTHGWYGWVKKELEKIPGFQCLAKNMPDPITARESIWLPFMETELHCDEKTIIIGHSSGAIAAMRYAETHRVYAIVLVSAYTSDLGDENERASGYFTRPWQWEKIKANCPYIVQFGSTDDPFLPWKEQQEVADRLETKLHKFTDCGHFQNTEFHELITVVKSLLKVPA

SMILES	inhibition
Nn1c(Cc2cccc3ccccc23)nnc1SCC(=O)N1CC(=O)Nc2ccccc21	6.4%
COCCN(Cc1nc(-c2ccc(C(F)(F)F)cc2)no1)C(C)C	1.94%
Cc1ccc(NC(=O)CN2CCC(C(N)=O)CC2)cc1[N+](=O)[O-]	2.36%
C/C(=N/Nc1nc(-c2ccccc2)c(CC(=O)O)s1)c1ccccc1	31.2% (active)
COc1cc(/C=N/NC(=O)Nc2ccccc2)ccc1OCCOc1ccccc1C	0.38%
O=c1[nH]n(-c2ccc([N+](=O)[O-])cc2)c(=O)c2ccccc12	20.4% (active)
COc1cc(C2C(C(=O)OCCC#N)=C(C)NC3=C2S(=O)(=O)c2ccccc23)cc(OC)c1OC (stereo not drawn)	1.17%
COc1ccc2c(c1)C(C)=CC(C)(C)N2C(=O)Nc1ccccc1	2.49%
Cc1ccnc(-n2sc3ccccc3c2=O)n1	72.8% (active)
O=C1C=CC(=O)N1c1ccc(N2CCCCC2)cc1	25.9% (active)
COc1ccc(N2C(=O)C3CCCN3C2c2cc(OC)c(OC)cc2OC)cc1 (stereo not drawn)	3.25%
Cn1sc(=O)c2cc(S(=O)(=O)NC3CC3)ccc21	26.9% (active)
COc1ccc(-n2nnnc2SCc2nc(N)nc(N3CCOCC3)n2)cc1	3.53%
C=CS(=O)c1sc(Cl)c(N2CCOCC2)c1[N+](=O)[O-] (stereo not drawn)	34.7% (active)
CCc1ccccc1NC1c2ccccc2C(=O)N1c1cccnc1 (stereo not drawn)	3.9%
CCC(=O)N1CCCc2ccccc21	0.8%
O=[N+]([O-])c1c(NCCO)cc(Sc2nc3ccccc3s2)c2nonc12	45.7% (active)
CCN(CC)C(=O)N1CCN(C(=O)c2ccc(C)cn2)CC1	9.27%
O=C(CCCC(=O)N(CC(=O)NC1CCCC1)Cc1ccccc1Cl)Nc1ccccn1	1.03%
CC1=NOC(=O)/C1=C\c1ccccc1	4.74%
COc1cccc(NC(=O)c2ccc3c(SCC(=O)O)c4c(nc3c2)CCCC4)c1	6.99%
CCC(=O)c1ccc(OCC(O)CN2CCN(c3cccc(C(F)(F)F)c3)CC2)cc1 (stereo not drawn)	7.26%
Cc1cc(F)ccc1S(=O)(=O)N1CCCOC1CNC(=O)C(=O)NCCC1=CCCCC1 (stereo not drawn)	10.6%
CCOc1ccc2[nH]c(=O)c(C(c3nnnn3CCOC)N3CCOCC3)cc2c1 (stereo not drawn)	1.76%
Cc1cc([N+](=O)[O-])nn1Cc1ccc(F)cc1	11.8%
COc1ccc(NS(=O)(=O)c2cc(NC(=O)CC(=O)c3ccc([N+](=O)[O-])cc3)ccc2C)cc1	-3.45%
Oc1ccc(N=Cc2sc3ccccc3c2Cl)cc1	12.5%
CC(C)OCCCNC(=O)CNC(=O)c1cccs1	11%
